Assay results pooled from the literature.
Protocols differ between the studies behind these lines.
CDK2 with cyclin A2: Cyclin-dependent kinase 2, with cyclin A2 (CDK2, Homo sapiens, UniProt P24941)
ST14: Suppressor of tumorigenicity 14 protein (ST14, Homo sapiens, UniProt Q9Y5Y6)

Compound | target | assay | setting | measurement | value
COc1cc(-c2cncc3c2CN(C)Cc2cc(N4CCNCC4)ccc2-3)cc(OC)c1OC | Vascular endothelial growth factor receptor 3 (FLT4, Homo sapiens, UniProt P35916) | enzyme activity, inhibitor | 1 µM | remaining activity | 86%
C=CC(=O)N1CCC(COCC(=O)N2CCN(c3nc(-c4cnc(N)nc4C(F)F)nc(N4CCOC[C@@H]4C)n3)CC2)CC1 | Protein kinase C eta type (PRKCH, Homo sapiens, UniProt P24723) | binding, competition with immobilised ligand | 1 µM | remaining binding | 100%
CNc1ncc2c(/C=C/C(=O)N3CCC(OC)CC3)nn(Cc3cccc(C(F)(F)F)c3)c2n1 | Cyclin-dependent kinase 8, with cyclin C (CDK8, Homo sapiens, UniProt P49336) | enzyme activity, inhibitor, radiometric | 1 µM | remaining activity | 105%
Cc1cc([C@@H](C)Nc2ccccc2C(=O)O)c2nc(N3CCC(F)(F)CC3)c(C#N)c(=O)n2c1 | Serine/threonine-protein kinase pim-1 (PIM1, Homo sapiens, UniProt P11309) | binding, competition with immobilised ligand | 10 µM | remaining binding | 100%
CNC(=O)c1cc(Oc2ccc(NC(=O)Nc3ccc(Cl)c(C(F)(F)F)c3)cc2)ccn1 | CDK2 with cyclin A2 | enzyme activity, inhibitor | 200 pM | inhibition | 12.3%
CCCC[C@H](NC(=O)[C@H](Cc1cscn1)NC(=O)CCc1ccccc1)C(=O)N[C@@H](CCCNC(=N)N)C(=O)c1nc2ccccc2s1 | ST14 | enzyme activity, inhibitor | 0.1 µM | remaining activity | 37%
CC(=O)Nc1c(N)nc(SCC(=O)NN)[nH]c1=O | CDK2 with cyclin A2 | enzyme activity, inhibitor | 1 nM | inhibition | 8.32%
N=C(N)NCCC[C@H](NC(=O)[C@H](Cc1ccccc1I)NC(=O)[C@H](Cc1cscn1)NC(=O)CCc1ccccc1)C(=O)c1nc2ccccc2s1 | ST14 | enzyme activity, inhibitor | 0.1 µM | remaining activity | 90%
CC(=O)Nc1c(N)nc(SCC(=O)N/N=C/c2ccc([N+](=O)[O-])cc2)[nH]c1=O | CDK2 with cyclin A2 | enzyme activity, inhibitor | 1 nM | inhibition | 4.03%
N=C(N)NCCC[C@H](NC(=O)[C@@H](NC(=O)[C@H](Cc1cscn1)NC(=O)CCc1ccccc1)C(c1ccccc1)c1ccccc1)C(=O)c1nc2ccccc2s1 | ST14 | enzyme activity, inhibitor | 0.1 µM | remaining activity | 76%
